Calls of active or inactive are those of the source. The rule behind the calls is not given here.
Columns and labels:
[1] = Selectivity ratio of IC50 for human MES-SA cells transfected with mCherry to IC50 for human MES-SA/DX5 cells transfected with mCherry incubated for 72 hrs by fluorescent assay; assay type: functional
MES-SA/Dx5 [2] = experiment: Cytotoxicity against human MES-SA/DX5 cells transfected with mCherry fluorescent protein assessed as inhibition of cell proliferation incubated for 72 hrs by fluorescent assay; assay type: functional, cell-based; conditions: for IC50: Homo sapiens, MES-SA/Dx5, 72 h
In short: (§1)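 MES-SA and MES-SA/Dx5 cells were made to stably express mCherry by lentiviral transduction. Cells were seeded at 5000 (96-well) or 2500 (384-well) per well, allowed to attach 24 h, then treated with compound dilutions for 72 h. Viability was read as fluorescence, excitation 585 nm, emission 610 nm.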

MES-SA [3] = experiment: Cytotoxicity against human MES-SA cells transfected with mCherry fluorescent protein assessed as inhibition of cell proliferation incubated for 72 hrs by fluorescent assay; assay type: functional, cell-based; conditions: for IC50: Homo sapiens, MES-SA, 72 h; in short: as §1
MES-SA/Dx5 [4] = experiment: Cytotoxicity against human MES-SA/DX5 cells transfected with mCherry fluorescent protein incubated for 72 hrs in presence of efflux pump inhibitor, Tariquidar by fluorescence assay; assay type: functional, cell-based
In short: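 The mCherry-expressing cells (lentiviral) were seeded at 5000 or 2500 per well, attached for 24 h, and exposed 72 h to compounds with Tariquidar coadministered. Live-cell signal was fluorescence at 585 nm excitation and 610 nm emission.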

KB 3-1 = experiment: Cytotoxicity against human KB-3-1 cells assessed as inhibition of cell proliferation incubated for 72 hrs by MTT assay; assay type: functional, cell-based; conditions: KB 3-1, 72 h
In short: (§2)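 Cells were seeded (10000/well for A2780, 5000/well for MES-SA/Dx5 and KB-3-1/V1) and left to attach 12 h, then exposed to compound for 72 h. Medium was removed, and MTT (0.83 mg/mL) was added for 1 h at 37 °C. Cells were lysed in DMSO and absorbance read at 540 nm. Signal was corrected for unstained lysate background, normalized to untreated cells, and IC50 taken from a sigmoidal dose-response fit.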

MES-SA [5] = experiment: Cytotoxicity against human MES-SA cells assessed as inhibition of cell proliferation incubated for 72 hrs by MTT assay; assay type: functional, cell-based; in short: as §2
MES-SA/Dx5 [6] = experiment: Cytotoxicity against human MES-SA/DX5 cells assessed as inhibition of cell proliferation incubated for 72 hrs by MTT assay; assay type: functional, cell-based; conditions: MES-SA/Dx5, 72 h; in short: as §2
KB-V1 = experiment: Cytotoxicity against human KB-V1 cells assessed as inhibition of cell proliferation incubated for 72 hrs by MTT assay; assay type: functional, cell-based; conditions: KB-V1, 72 h; in short: as §2
[7] = Cytotoxicity against human A2780adr cells assessed as inhibition of cell proliferation incubated for 72 hrs by MTT assay; assay type: functional, cell-based; conditions: A2780 ADR; in short: as §2
A2780 = experiment: Cytotoxicity against human A2780 cells assessed as inhibition of cell proliferation incubated for 72 hrs by MTT assay; assay type: functional, cell-based; conditions: A2780, 72 h; in short: as §2
[8] = Selectivity ratio of IC50 for human MES-SA cells to IC50 for human MES-SA/DX5 cells incubated for 72 hrs by MTT assay; assay type: functional
In short: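 The selectivity ratio is the IC50 in P-gp-negative parental cells divided by the IC50 in the P-gp-positive resistant partner.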

MES-SA/Dx5 [9] = experiment: Cytotoxicity against human MES-SA/DX5 cells incubated for 72 hrs in presence of efflux pump inhibitor, Tariquidar by MTT assay; assay type: functional, cell-based
In short: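 Run as the 72 h MTT viability readout (12 h attachment, MTT 0.83 mg/mL for 1 h, DMSO lysis, A540), with the P-gp inhibitor Tariquidar at 1 µM co-present. IC50 came from sigmoidal fits of 2 to 4 independent experiments.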

| SMILES | IC50 (MES-SA/Dx5 [2]; read-out: IC50) | IC50 (MES-SA/Dx5 [2]; read-out: pIC50 (converted)) | IC50 (MES-SA [3]; read-out: IC50) | IC50 (MES-SA [3]; read-out: pIC50 (converted)) | also measured |
| --- | --- | --- | --- | --- | --- |
| Cc1ccc(O)c(/C=N/Nc2nc3ccccc3s2)c1 | 15600 nM | 13800 nM | 89100 nM | 85100 nM | Ratio IC50 [1]: 5.65; Activity (MES-SA/Dx5 [4]): Active |
| CCc1ccc(/C=N/NC(=S)Nc2ccc([N+](=O)[O-])cc2)nc1 | 11000 nM |  | 10500 nM |  | IC50 (KB 3-1; read-out: IC50): 8030 nM; IC50 (KB 3-1; read-out: pIC50 (converted)): 7940 nM; IC50 (MES-SA [5]; read-out: IC50): 10900 nM; IC50 (MES-SA [5]; read-out: pIC50 (converted)): 10700 nM; IC50 (MES-SA/Dx5 [6]; read-out: IC50): 8020 nM; IC50 (MES-SA/Dx5 [6]; read-out: pIC50 (converted)): 8130 nM; IC50 (KB-V1; read-out: IC50): 8930 nM; IC50 (KB-V1; read-out: pIC50 (converted)): 8910 nM |
| COc1cc(N/N=C/c2ccccn2)ncn1 | 2710 nM | 2570 nM | 2450 nM | 2340 nM | IC50 (KB 3-1; read-out: IC50): 1950 nM; IC50 (KB 3-1; read-out: pIC50 (converted)): 1910 nM; IC50 (MES-SA [5]; read-out: IC50): 2820 nM; IC50 ([7]; read-out: IC50): 1950 nM; IC50 ([7]; read-out: pIC50 (converted)): 1950 nM; IC50 (A2780; read-out: IC50): 1730 nM; IC50 (A2780; read-out: pIC50 (converted)): 1740 nM; IC50 (MES-SA/Dx5 [6]; read-out: IC50): 2490 nM; IC50 (KB-V1; read-out: IC50): 2830 nM; IC50 (KB-V1; read-out: pIC50 (converted)): 2820 nM |
| C/C(=N\Nc1nc2ccccc2s1)c1ccccc1N | 19000 nM |  | 46200 nM |  | Ratio IC50 [1]: 2.41; IC50 (MES-SA [5]; read-out: IC50): 45600 nM; IC50 (MES-SA [5]; read-out: pIC50 (converted)): 44700 nM; Ratio IC50 [8]: 1.64; IC50 (MES-SA/Dx5 [6]; read-out: IC50): 28000 nM; IC50 (MES-SA/Dx5 [6]; read-out: pIC50 (converted)): 27500 nM |
| C/C(=N\NC(=S)Nc1ccccc1)c1ccccn1 |  |  |  |  | pIC50 (MES-SA/Dx5 [2]): inactive; pIC50 (MES-SA [3]): inactive |
| C(=N\Nc1nc2ccccc2s1)/c1ccccn1 | 3360 nM | 3090 nM | 2700 nM | 2690 nM | IC50 (KB 3-1; read-out: IC50): 650 nM; IC50 (KB 3-1; read-out: pIC50 (converted)): 646 nM; IC50 (MES-SA [5]; read-out: IC50): 1420 nM; IC50 (MES-SA [5]; read-out: pIC50 (converted)): 1410 nM; Ratio IC50 [8]: 1.41; IC50 ([7]; read-out: IC50): 450 nM; IC50 ([7]; read-out: pIC50 (converted)): 447 nM; IC50 (A2780; read-out: IC50): 590 nM; IC50 (A2780; read-out: pIC50 (converted)): 575 nM; IC50 (MES-SA/Dx5 [6]; read-out: IC50): 1020 nM; IC50 (MES-SA/Dx5 [6]; read-out: pIC50 (converted)): 1000 nM; IC50 (KB-V1; read-out: IC50): 840 nM; IC50 (KB-V1; read-out: pIC50 (converted)): 813 nM |
| C/C(=N\NC(=S)Nc1ccccc1C)c1ccccn1 | 92 nM | 87.1 nM | 30 nM | 29.5 nM |  |
| C(=N\Nc1ccccn1)/c1ccc2ccccc2n1 | 430 nM | 427 nM | 820 nM | 776 nM |  |
| O=[N+]([O-])c1ccc(O)c(/C=N/NC(=S)Nc2cccc(C(F)(F)F)c2)c1 | 11900 nM |  | 16400 nM |  |  |
| C/C(=N\NC(=S)Nc1cccc(C(F)(F)F)c1)c1ccccn1 | 11700 nM | 11700 nM | 9590 nM | 9550 nM |  |
| C/C(=N\Nc1ccccn1)c1cc(C)c2ccccc2n1 | 290 nM | 295 nM | 300 nM | 288 nM |  |
| C/C(=N\NC(=S)Nc1ccc(C)cc1)c1ccccc1O | 3460 nM | 4370 nM | 10900 nM | 9770 nM |  |
| O=[N+]([O-])c1ccc(O)c(/C=N/Nc2nc3ccccc3s2)c1 | 1990 nM | 1860 nM | 4070 nM | 3800 nM |  |
| Cc1cc(/C=N/Nc2ccccn2)nc2ccccc12 | 400 nM | 398 nM | 560 nM | 537 nM |  |
| O=[N+]([O-])c1ccc(O)c(/C=N/NC(=S)Nc2ccccc2C(F)(F)F)c1 | 13900 nM |  | 21100 nM |  |  |
| O=C1Nc2ccccc2/C1=N/NC(=S)Nc1cccc(C(F)(F)F)c1 | 1950 nM |  | 3340 nM |  | Activity (MES-SA/Dx5 [9]): inactive; Ratio IC50 [1]: 2.42; IC50 (MES-SA [5]; read-out: IC50): 2060 nM; Ratio IC50 [8]: 1.44; IC50 (MES-SA/Dx5 [6]; read-out: IC50): 1400 nM; Activity (MES-SA/Dx5 [4]): inactive |
| C/C(=N\NC(=S)Nc1cccc(C)c1)c1ccccn1 | 63 nM | 61.7 nM | 32 nM | 31.6 nM |  |
| COc1ccc(NC(=S)N/N=C/c2cccc(C)n2)cc1 | 4220 nM | 4170 nM | 4720 nM | 4680 nM |  |
